Columns and labels:
Format in all cases: functional, cell-based
MCF7 = test: Anticancer activity against human MCF7 cells after 48 hrs by MTT assay; conditions: MCF7, 48 h
In short: (§1)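 MTT assay. Cells seeded at 1 × 10⁴/well in DMEM with 10% FBS and held 24 h at 37 °C in CO₂. Compounds were diluted in culture medium and added alongside vehicle controls, then incubated 48 h. MTT (5 mg/ml stock) was added for 4 h. Supernatant was removed, formazan dissolved in DMSO, and absorbance read at 540 nm.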

A-375 = test: Anticancer activity against human A375 cells after 48 hrs by MTT assay; conditions: A-375, 48 h; in short: as §1
A549 = test: Anticancer activity against human A549 cells after 48 hrs by MTT assay; conditions: A549, 48 h; in short: as §1
ACHN = test: Anticancer activity against human ACHN cells after 48 hrs by MTT assay; in short: as §1
HT-29 = test: Anticancer activity against human HT-29 cells after 48 hrs by MTT assay; conditions: HT-29, 48 h; in short: as §1

Row | Structure (SMILES) | IC50 (MCF7) | IC50 (A-375) | IC50 (A549) | IC50 (ACHN) | IC50 (HT-29)
1 | COc1cc(/C=C/C(=O)c2ccc(F)cc2)ccc1OCC(=O)N[C@@H]1c2cc3c(cc2[C@@H](c2cc(OC)c(OC)c(OC)c2)[C@H]2C(=O)OC[C@@H]21)OCO3 | 19.1 µM | 12.2 µM | 26.4 µM | 26.7 µM | 21.6 µM
2 | COc1ccc(C(=O)/C=C/c2ccc(OCCCCCC(=O)N[C@@H]3c4cc5c(cc4[C@@H](c4cc(OC)c(OC)c(OC)c4)[C@H]4C(=O)OC[C@@H]43)OCO5)c(OC)c2)cc1 | 12 µM | 13 µM | 19 µM | 10 µM | 16 µM
3 | O=C(O)/C=C/c1ccccc1 [CINNAMIC ACID] | 108 µM | 64 µM | 87 µM | 91 µM | 114 µM
4 | COc1ccc(C(=O)/C=C/c2ccc(OCC(=O)N[C@@H]3c4cc5c(cc4[C@@H](c4cc(OC)c(OC)c(OC)c4)[C@H]4C(=O)OC[C@@H]43)OCO5)c(OC)c2)cc1 | 16.2 µM | 9.3 µM | 8.3 µM | 16.1 µM | 16.9 µM
5 | COc1cc([C@@H]2c3cc4c(cc3[C@@H](NC(=O)/C=C/c3ccc([N+](=O)[O-])cc3)[C@H]3COC(=O)[C@H]23)OCO4)cc(OC)c1OC | 10.1 µM | 14.5 µM | 8.2 µM | 12.8 µM | 18.1 µM
6 | COc1cc(/C=C/C(=O)c2c(C)nc3ccccc3c2C)ccc1OCC(=O)N[C@@H]1c2cc3c(cc2[C@@H](c2cc(OC)c(OC)c(OC)c2)[C@H]2C(=O)OC[C@@H]21)OCO3 | 13.8 µM | 14.5 µM | 15.4 µM | 10.8 µM | 12.3 µM
7 | COc1ccc(/C=C/C(=O)N[C@@H]2c3cc4c(cc3[C@@H](c3cc(OC)c(OC)c(OC)c3)[C@H]3C(=O)OC[C@@H]32)OCO4)cc1 | 15.7 µM | 19.1 µM | 7.7 µM | 17.8 µM | 17.6 µM
8 | COc1cc([C@@H]2c3cc4c(cc3[C@H](O)[C@H]3COC(=O)[C@H]23)OCO4)cc(OC)c1OC [PODOFILOX] | 1.18 µM | 2.62 µM | 3.75 µM | 2.12 µM | 0.78 µM
9 | COc1cc(/C=C/C(=O)c2cc(OC)c(OC)c(OC)c2)ccc1OCCCCCC(=O)N[C@@H]1c2cc3c(cc2[C@@H](c2cc(OC)c(OC)c(OC)c2)[C@H]2C(=O)OC[C@@H]21)OCO3 | 10.2 µM | 9.8 µM | 13.6 µM | 19.5 µM | 12.1 µM
10 | COc1cccc2c1C(=O)c1c(O)c3c(c(O)c1C2=O)C[C@@](O)(C(=O)CO)C[C@@H]3O[C@H]1C[C@H](N)[C@H](O)[C@H](C)O1 [DOXORUBICIN] | 2.02 µM | 5.51 µM | 2.18 µM | 0.79 µM | 1.06 µM
11 | COc1cc([C@@H]2c3cc4c(cc3[C@@H](NC(=O)/C=C/c3ccc(F)cc3)[C@H]3COC(=O)[C@H]23)OCO4)cc(OC)c1OC | 14.6 µM | 9.5 µM | 6.8 µM | 18.6 µM | 7.1 µM
12 | COc1cc(/C=C/C(=O)c2cccc([N+](=O)[O-])c2)ccc1OCCCCCC(=O)N[C@@H]1c2cc3c(cc2[C@@H](c2cc(OC)c(OC)c(OC)c2)[C@H]2C(=O)OC[C@@H]21)OCO3 | 18.1 µM | 10.8 µM | 10.7 µM | 11.9 µM | 8.75 µM
13 | COc1cccc(C(=O)/C=C/c2ccc(OCC(=O)N[C@@H]3c4cc5c(cc4[C@@H](c4cc(OC)c(OC)c(OC)c4)[C@H]4C(=O)OC[C@@H]43)OCO5)c(OC)c2)c1 | 21.8 µM | 13.8 µM | 9.1 µM | 13.8 µM | 8.1 µM
14 | COc1cc(/C=C/C(=O)c2ccc(F)cc2)ccc1OCCCCCC(=O)N[C@@H]1c2cc3c(cc2[C@@H](c2cc(OC)c(OC)c(OC)c2)[C@H]2C(=O)OC[C@@H]21)OCO3 | 15.8 µM | 11.4 µM | 5.9 µM | 9.3 µM | 11.7 µM
15 | COc1ccc(/C=C/C(=O)c2cc(OC)c(OC)c(OC)c2)cc1OCC(=O)N[C@@H]1c2cc3c(cc2[C@@H](c2cc(OC)c(OC)c(OC)c2)[C@H]2C(=O)OC[C@@H]21)OCO3 | 15.4 µM | 11.5 µM | 11.7 µM | 11.1 µM | 5.98 µM
16 | COc1cc(C(=O)/C=C/c2cccc(OCC(=O)N[C@@H]3c4cc5c(cc4[C@@H](c4cc(OC)c(OC)c(OC)c4)[C@H]4C(=O)OC[C@@H]43)OCO5)c2)cc(OC)c1OC | 24.4 µM | 18.2 µM | 16.8 µM | 9.1 µM | 15.6 µM

Row | Structure (SMILES) | IC50 (MCF7) | IC50 (A-375) | IC50 (A549) | IC50 (ACHN) | IC50 (HT-29)
17 | O=C(O)/C=C/c1ccc(C(F)(F)F)cc1 | 142 µM | 91 µM | 56 µM | 128 µM | 75 µM
18 | COc1cc(C(=O)/C=C/c2ccc(OCC(=O)N[C@@H]3c4cc5c(cc4[C@@H](c4cc(OC)c(OC)c(OC)c4)[C@H]4C(=O)OC[C@@H]43)OCO5)cc2)cc(OC)c1OC | 24.2 µM | 25.8 µM | 19.1 µM | 10.2 µM | 12.4 µM
19 | COc1ccc(/C=C/C(=O)c2cc(OC)c(OC)c(OC)c2)cc1OCCCCCC(=O)N[C@@H]1c2cc3c(cc2[C@@H](c2cc(OC)c(OC)c(OC)c2)[C@H]2C(=O)OC[C@@H]21)OCO3 | 12.6 µM | 10.3 µM | 16.7 µM | 13.4 µM | 6.47 µM
20 | COc1cc([C@@H]2c3cc4c(cc3[C@@H](NC(=O)/C=C/c3ccc(Cl)cc3)[C@H]3COC(=O)[C@H]23)OCO4)cc(OC)c1OC | 13.7 µM | 5.7 µM | 8.8 µM | 7.54 µM | 11.4 µM
21 | COc1cc(C(=O)/C=C/c2cccc(OCCCCCC(=O)N[C@@H]3c4cc5c(cc4[C@@H](c4cc(OC)c(OC)c(OC)c4)[C@H]4C(=O)OC[C@@H]43)OCO5)c2)cc(OC)c1OC | 8.3 µM | 11.5 µM | 14.7 µM | 20.8 µM | 21.1 µM
22 | COc1cc(/C=C/C(=O)N[C@@H]2c3cc4c(cc3[C@@H](c3cc(OC)c(OC)c(OC)c3)[C@H]3C(=O)OC[C@@H]32)OCO4)cc(OC)c1OC | 17.7 µM | 14 µM | 7.9 µM | 13.1 µM | 8.34 µM
23 | COc1cc(/C=C/C(=O)c2cc(OC)c(OC)c(OC)c2)ccc1OCC(=O)N[C@@H]1c2cc3c(cc2[C@@H](c2cc(OC)c(OC)c(OC)c2)[C@H]2C(=O)OC[C@@H]21)OCO3 | 14.9 µM | 7.8 µM | 10.7 µM | 8.51 µM | 9.54 µM
24 | COc1cccc(C(=O)/C=C/c2ccc(OCCCCCC(=O)N[C@@H]3c4cc5c(cc4[C@@H](c4cc(OC)c(OC)c(OC)c4)[C@H]4C(=O)OC[C@@H]43)OCO5)c(OC)c2)c1 | 17.5 µM | 20.1 µM | 14.4 µM | 13.7 µM | 11.9 µM
25 | COc1cc([C@@H]2c3cc4c(cc3[C@@H](NC(=O)/C=C/c3ccc(Cl)c(Cl)c3)[C@H]3COC(=O)[C@H]23)OCO4)cc(OC)c1OC | 20.1 µM | 13.2 µM | 8.4 µM | 17.7 µM | 21 µM
26 | COc1cc(/C=C/C(=O)c2c(C)nc3ccccc3c2-c2ccccc2)ccc1OCCCCCC(=O)N[C@@H]1c2cc3c(cc2[C@@H](c2cc(OC)c(OC)c(OC)c2)[C@H]2C(=O)OC[C@@H]21)OCO3 | 2.2 µM | 6.8 µM | 7.7 µM | 9.46 µM | 8.9 µM
27 | COc1cc(/C=C/C(=O)c2c(C)nc3ccccc3c2-c2ccccc2)ccc1OCC(=O)N[C@@H]1c2cc3c(cc2[C@@H](c2cc(OC)c(OC)c(OC)c2)[C@H]2C(=O)OC[C@@H]21)OCO3 | 11.2 µM | 7.7 µM | 13.4 µM | 15.7 µM | 7.75 µM
28 | COc1cc(/C=C/C(=O)c2c(C)nc3ccccc3c2C)ccc1OCCCCCC(=O)N[C@@H]1c2cc3c(cc2[C@@H](c2cc(OC)c(OC)c(OC)c2)[C@H]2C(=O)OC[C@@H]21)OCO3 | 8.6 µM | 10.3 µM | 10.6 µM | 10.7 µM | 11.8 µM
29 | COc1cc(C(=O)/C=C/c2ccc(OCCCCCC(=O)N[C@@H]3c4cc5c(cc4[C@@H](c4cc(OC)c(OC)c(OC)c4)[C@H]4C(=O)OC[C@@H]43)OCO5)cc2)cc(OC)c1OC | 24.8 µM | 18.4 µM | 21.5 µM | 16.5 µM | 15.3 µM
30 | COc1cc([C@@H]2c3cc4c(cc3[C@@H](NC(=O)/C=C/c3ccc(Br)cc3)[C@H]3COC(=O)[C@H]23)OCO4)cc(OC)c1OC | 11.2 µM | 17.8 µM | 9.5 µM | 14.3 µM | 19.2 µM
31 | COc1cc(/C=C/C(=O)c2cccc([N+](=O)[O-])c2)ccc1OCC(=O)N[C@@H]1c2cc3c(cc2[C@@H](c2cc(OC)c(OC)c(OC)c2)[C@H]2C(=O)OC[C@@H]21)OCO3 | 6.7 µM | 5.3 µM | 9 µM | 13.2 µM | 8.41 µM
